In PMC7870562 (Bioorganic chemistry, 2020):

How the values were obtained:
[1] = test system: UWBCC1 cells; experiment: MTT cytotoxicity / cell viability assay, UWBCC1; type: cell-based, human; details: for IC50: Homo sapiens, 48 h; for selectivity index: IC50 HaCaT / IC50 UWBCC1
Summary of the method: (§1)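 Cells in 5–10% FBS/DMEM were seeded at 5×10³ per well, refed at 24 h and grown to 70% confluence. They were treated for 48 h at 37°C, 5% CO2 with two-fold serial dilutions of test compound in DMSO (≤0.1%), […], in 8–10 repeats. After MTT, absorbance was read at 562 nm. Viability was expressed relative to DMSO controls and IC50 derived by nonlinear regression. Data are mean ± SD of ≥5 independent experiments in octuplicates.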

[2] = test system: A431 cells; experiment: DAPI staining of apoptotic nuclei, A431; type: cell-based, human
Summary of the method: (§2)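 Equal numbers of cells were seeded in T-25 flasks and exposed to test compound at different concentrations for 36 h. Cells were PBS-washed, stained with DAPI in PBS and imaged by fluorescence microscopy at 10x and 1.6×10x. Apoptotic nuclei were scored by morphology and expressed as percentage of cells.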

[3] = test system: Melanocyte; experiment: MTT cytotoxicity / cell viability assay, normal melanocytes; type: cell-based; details: Homo sapiens, 48 h
Summary of the method: as §1

[4] = test system: HaCaT; experiment: MTT cytotoxicity / cell viability assay, HaCaT keratinocytes; type: cell-based; details: Homo sapiens, 48 h
Summary of the method: as §1

[5] = test system: A375 cells; experiment: MTT cytotoxicity / cell viability assay, A375; type: cell-based, human; details: for IC50: Homo sapiens, A-375, 48 h; for selectivity index: IC50 melanocytes / IC50 A375
Summary of the method: as §1

[6] = target: c-Kit (Homo sapiens, UniProt P10721); experiment: In vitro kinase activity assay; type: biochemical
Summary of the method: (§3)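 Kinase profiling was run at Reaction Biology. IC50 values came from 10-dose mode, three-fold serial dilutions starting at 100 μM. Reference inhibitors were co-assayed at 1 and 10 μM.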

[7] = test system: A375 cells; experiment: DAPI staining of apoptotic nuclei, A375; type: cell-based, human
Summary of the method: as §2

[8] = target: CDK2/Cyclin E (Homo sapiens, UniProt P24941); experiment: In vitro kinase activity assay; type: biochemical; details: 10-dose, three-fold serial dilution from 100 μM
Summary of the method: as §3

[9] = target: CDK2/Cyclin A (Homo sapiens, UniProt P24941); experiment: In vitro kinase activity assay; type: biochemical; details: 10-dose, three-fold serial dilution from 100 μM
Summary of the method: as §3

[10] = test system: SK-Mel-28 cells; experiment: MTT cytotoxicity / cell viability assay, SK-Mel-28; type: cell-based, human; details: for IC50: Homo sapiens, SK-MEL-28, 48 h; for selectivity index: IC50 melanocytes / IC50 SK-Mel-28
Summary of the method: as §1

[11] = test system: A375 and A431 cells; experiment: Scratch wound healing assay; type: cell-based, human; details: A375 and A431, ½IC50, IC50, 2×IC50, 48 h; for inhibition of wound closure: vs untreated controls
Summary of the method: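 Confluent A375 or A431 monolayers in complete DMEM received two parallel scratches made with a 200-μL pipette tip, then were washed. Wells were treated at ½IC50, IC50 or 2×IC50 for 48 h. Wound area was measured by image analysis as a percentage of the initial cell-free area versus 0 h and 48 h controls. Data are mean ± SD of three independent experiments; one-way ANOVA with Dunn's test.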

[12] = test system: A431 cells; experiment: MTT cytotoxicity / cell viability assay, A431; type: cell-based, human; details: for IC50: Homo sapiens, A-431, 48 h; for selectivity index: IC50 HaCaT / IC50 A431
Summary of the method: as §1

[13] = target: mTOR/FRAP1 (Homo sapiens, UniProt P42345); experiment: In vitro kinase activity assay; type: biochemical; details: for IC50: mTOR/FRAP1 IC50, 10-dose, three-fold serial dilution from 100 μM
Summary of the method: as §3

[14] = test system: A375 and A431 cells; experiment: Colony formation assay; type: cell-based, human; details: A375 and A431, ½IC50, IC50, 2×IC50, concentration-dependent
Summary of the method: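 DMSO ≤0.1% v/v was the vehicle control. Cells were trypsinized and ~1000 reseeded per 10-cm2 plate, then grown 10–14 days drug-free at 37°C, 5% CO2, with medium renewed every 2–3 days. Colonies were stained with 0.5% Gentian violet in ~64% methanol/4% paraformaldehyde. Results are percent of control, mean ± SD of three independent experiments.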

[15] = test system: A375 and A431 cells; experiment: Western blot analysis of apoptosis, cell cycle and c-Kit markers; type: cell-based, human; details: A375 and A431, IC50 and 2×IC50, 48 h
Summary of the method: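 Cells were plated at 3×10⁵ overnight and treated at 0, IC50 or 2×IC50 (<0.1% DMSO) for 48 h. Lysates were made in ice-cold RIPA with protease/phosphatase inhibitors and PMSF (15 min), then run on SDS-PAGE. Blots were probed with primary antibodies at 1:250–1:1000 and HRP secondary at 1:2000. Bands were normalized to β-actin, GAPDH or Rab11 and given as % expression; three independent experiments, one-way ANOVA with Dunn's test.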

[16] = A431, treated 36 hours at ½IC50
[17] = A375, treated 36 hours at ½IC50

c-Kit, sequence (P10721 26-976): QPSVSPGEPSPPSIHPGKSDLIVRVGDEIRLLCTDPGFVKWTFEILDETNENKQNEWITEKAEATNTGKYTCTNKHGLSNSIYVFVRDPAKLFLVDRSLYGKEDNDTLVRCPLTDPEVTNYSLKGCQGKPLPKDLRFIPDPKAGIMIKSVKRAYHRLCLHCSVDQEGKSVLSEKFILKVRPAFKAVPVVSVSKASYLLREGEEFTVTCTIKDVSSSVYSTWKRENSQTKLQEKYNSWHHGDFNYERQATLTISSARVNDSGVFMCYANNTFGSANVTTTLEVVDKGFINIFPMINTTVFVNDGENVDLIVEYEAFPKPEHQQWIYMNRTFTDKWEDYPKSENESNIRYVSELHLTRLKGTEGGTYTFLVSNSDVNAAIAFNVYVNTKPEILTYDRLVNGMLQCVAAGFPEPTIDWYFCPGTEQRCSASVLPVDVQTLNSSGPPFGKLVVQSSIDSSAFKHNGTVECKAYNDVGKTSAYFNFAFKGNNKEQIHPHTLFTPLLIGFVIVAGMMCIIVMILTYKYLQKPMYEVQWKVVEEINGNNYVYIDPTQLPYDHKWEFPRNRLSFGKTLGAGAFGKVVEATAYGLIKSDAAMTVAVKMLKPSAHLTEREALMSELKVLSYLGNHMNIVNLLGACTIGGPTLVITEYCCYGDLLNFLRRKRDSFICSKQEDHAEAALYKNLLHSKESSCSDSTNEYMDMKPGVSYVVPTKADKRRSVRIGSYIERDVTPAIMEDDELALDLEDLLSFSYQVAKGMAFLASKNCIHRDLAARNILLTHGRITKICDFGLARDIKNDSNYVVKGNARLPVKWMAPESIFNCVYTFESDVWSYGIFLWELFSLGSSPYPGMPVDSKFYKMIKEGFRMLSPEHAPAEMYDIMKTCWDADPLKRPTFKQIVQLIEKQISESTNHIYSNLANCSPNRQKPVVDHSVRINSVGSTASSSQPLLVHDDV

Row | SMILES | IC50 [1] [µM] | selectivity index [1] | DAPI (+) apoptotic cells ([2]; A431, treated 36 hours at IC50) [%] | DAPI (+) apoptotic cells [2, 16] [%] | IC50 [3] [µM] | IC50 [4] [µM] | IC50 [5] [µM] | selectivity index [5] | IC50 [6] [µM] | DAPI (+) apoptotic cells ([7]; A375, treated 36 hours at IC50) [%] | DAPI (+) apoptotic cells [7, 17] [%] | IC50 [8] [µM] | IC50 [9] [µM] | IC50 [10] [µM] | selectivity index [10] | inhibition of wound closure [11] | IC50 [12] [µM] | selectivity index [12] | IC50 [13] [µM] | other results
1 | COc1cccc(-c2oc3cc(C)ccc3c(=O)c2O)c1 [F9, 3-Hydroxy-2-(3-methoxyphenyl)-7-methyl-4H-chromen-4-one] | 9.4 ± 0.3 | 2.9 | 19.1 | 7.93 | 26 ± 1.6 | 27 ± 0.3 | 12 ± 0.9 | 2.2 | 0.12 | 18.2 | 7.5 | 1.78 | 2.95 | 17 ± 1 | 1.5 | 28–72% | 9.2 ± 0.7 | 2.9 | 1.42 | –
2 | O=c1c(O)c(-c2cccc(Cl)c2)oc2ccc(F)cc12 [F17, 2-(3-Chlorophenyl)-6-fluoro-3-hydroxy-4H-chromen-4-one] | 8.1 ± 1.2 | 4.7 | 18.4 | 8.81 | 32 ± 0.72 | 38 ± 0.8 | 13 ± 1 | 2.5 | 1.74 | 17.7 | 6.9 | 5.7 | 4.57 | 25 ± 3.4 | – | 28–72% | 10 ± 2.6 | 3.8 | 11.5 | –
3 | Cc1cc([N+](=O)[O-])c2oc(-c3ccc(Br)cc3)c(O)c(=O)c2c1 [F20, 2-(4-Bromophenyl)-3-hydroxy-6-methyl-8-nitro-4H-chromen-4-one] | 0.12 ± 0.11 | – | 27.7 | 14.6 | 35 ± 0.23 | 34 ± 0.6 | 6.3 ± 1 | 5.6 | 0.09 | 20.4 | 8.2 | > 100 | 4.77 | 17 ± 3 | 2.1 | – | 0.2 ± 0.1 | ~170 | – | percentage of colonies (in words) [14]: significantly reduced; expression level of pro-apoptotic protein Bax [15]: significantly increased; level of anti-apoptotic protein Bcl-2 [15]: decreased; protein expression levels of cyclin A2, cyclin E2 and CDK2 [15]: significantly suppress; protein expression levels of phosphorylated c-Kit [15]: significantly suppressed; protein expression levels of cleaved caspases −3, −7, −8 and PARP ([15]; vs untreated controls): elevated; scratched wound area closure (in words) ([11]; dose-dependent): significantly decreased; inhibition of mTOR kinase activity (in words) [13]: did not substantively inhibit
